Experimental data from ChEMBL document CHEMBL3124849, “Total synthesis of burkholdacs A and B and 5,6,20-tri-epi-burkholdac A: HDAC inhibition and antiproliferative activity” (Eur J Med Chem, 2014).

Assays:
OVCAR-3 = assay: Cytotoxicity against human OVCAR3 cells by SRB assay; format: functional
How it was run: (§1)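 Tested at the Japanese Foundation for Cancer Research panel of 39 human cancer cell lines. Five concentrations per compound, spanning 10^-10 to 10^-6 M or 10^-8 to 10^-4 M. Growth measured by sulforhodamine B colorimetry. GI50 is the concentration giving 50% growth inhibition relative to control.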

St-4 = assay: Cytotoxicity against human St-4 cells by SRB assay; format: functional; how it was run: as §1
NCI-H522 = assay: Cytotoxicity against human NCI-H522 cells by SRB assay; format: functional; how it was run: as §1
LOX IMVI = assay: Cytotoxicity against human LOXIMVI cells by SRB assay; format: functional; how it was run: as §1
[1] = Selectivity index, ratio of IC50 for mouse HDAC6 to IC50 for human HDAC1
How it was run: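 Ratio of HDAC6 IC50 to HDAC1 IC50. Both enzymes were FLAG-immunopurified from transfected 293T cells: human HDAC1 and mouse HDAC6. Each was assayed on Ac-KGLGK(Ac)-MCA with 100 µM DTT at 37 °C for 30 min, developed with trypsin, and AMC read by fluorescence. IC50s are means of ≥3 curves.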

PC-3 = assay: Cytotoxicity against human PC3 cells by SRB assay; format: functional; how it was run: as §1
Histone deacetylase 1 [2] = molecular target: T1, Histone deacetylase 1 (Homo sapiens, UniProt Q13547); assay: Ratio of FK228 IC50 to compound IC50 for human HDAC1 expressed in human 293T cells; format: cell-based
T1 sequence (Q13547 whole entry): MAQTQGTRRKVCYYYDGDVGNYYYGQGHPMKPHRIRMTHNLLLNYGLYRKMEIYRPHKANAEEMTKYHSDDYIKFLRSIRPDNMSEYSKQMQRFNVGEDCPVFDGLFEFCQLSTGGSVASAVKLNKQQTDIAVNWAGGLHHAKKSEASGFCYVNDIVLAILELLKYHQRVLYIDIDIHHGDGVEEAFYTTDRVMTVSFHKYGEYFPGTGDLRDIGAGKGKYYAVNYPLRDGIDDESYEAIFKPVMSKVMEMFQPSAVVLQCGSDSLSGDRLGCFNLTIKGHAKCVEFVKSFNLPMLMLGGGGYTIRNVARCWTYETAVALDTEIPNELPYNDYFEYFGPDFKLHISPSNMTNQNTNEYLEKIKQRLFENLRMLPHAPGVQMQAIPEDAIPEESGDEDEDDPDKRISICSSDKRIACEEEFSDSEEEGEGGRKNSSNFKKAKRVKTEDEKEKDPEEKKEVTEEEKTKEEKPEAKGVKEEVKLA
How it was run: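 FLAG-tagged human HDAC1 was expressed transiently in 293T cells (pcDNA3-HDAC1), immunoprecipitated with anti-FLAG M2 and eluted with FLAG peptide. Enzyme was incubated with 2 mM stock Ac-KGLGK(Ac)-MCA in 20 mM Tris-HCl pH 8.0, 150 mM NaCl, 10% glycerol, 100 μM DTT, for 30 min at 37 °C. Trypsin then released AMC, read by fluorescence. IC50 is the mean of ≥3 dose-response curves; FK228 reference run alongside.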

[3] = Cytotoxicity against human DMS273 cells by SRB assay; format: functional; settings: DMS-273; how it was run: as §1
[4] = molecular target: T2, Protein deacetylase HDAC6 (Mus musculus, UniProt Q9Z2V5); assay: Inhibition of mouse HDAC6 expressed in human 293T cells using Ac-KGLGK(Ac)-MCA as substrate after 30 mins by fluorescence assay; format: cell-based
T2 sequence (Q9Z2V5 whole entry): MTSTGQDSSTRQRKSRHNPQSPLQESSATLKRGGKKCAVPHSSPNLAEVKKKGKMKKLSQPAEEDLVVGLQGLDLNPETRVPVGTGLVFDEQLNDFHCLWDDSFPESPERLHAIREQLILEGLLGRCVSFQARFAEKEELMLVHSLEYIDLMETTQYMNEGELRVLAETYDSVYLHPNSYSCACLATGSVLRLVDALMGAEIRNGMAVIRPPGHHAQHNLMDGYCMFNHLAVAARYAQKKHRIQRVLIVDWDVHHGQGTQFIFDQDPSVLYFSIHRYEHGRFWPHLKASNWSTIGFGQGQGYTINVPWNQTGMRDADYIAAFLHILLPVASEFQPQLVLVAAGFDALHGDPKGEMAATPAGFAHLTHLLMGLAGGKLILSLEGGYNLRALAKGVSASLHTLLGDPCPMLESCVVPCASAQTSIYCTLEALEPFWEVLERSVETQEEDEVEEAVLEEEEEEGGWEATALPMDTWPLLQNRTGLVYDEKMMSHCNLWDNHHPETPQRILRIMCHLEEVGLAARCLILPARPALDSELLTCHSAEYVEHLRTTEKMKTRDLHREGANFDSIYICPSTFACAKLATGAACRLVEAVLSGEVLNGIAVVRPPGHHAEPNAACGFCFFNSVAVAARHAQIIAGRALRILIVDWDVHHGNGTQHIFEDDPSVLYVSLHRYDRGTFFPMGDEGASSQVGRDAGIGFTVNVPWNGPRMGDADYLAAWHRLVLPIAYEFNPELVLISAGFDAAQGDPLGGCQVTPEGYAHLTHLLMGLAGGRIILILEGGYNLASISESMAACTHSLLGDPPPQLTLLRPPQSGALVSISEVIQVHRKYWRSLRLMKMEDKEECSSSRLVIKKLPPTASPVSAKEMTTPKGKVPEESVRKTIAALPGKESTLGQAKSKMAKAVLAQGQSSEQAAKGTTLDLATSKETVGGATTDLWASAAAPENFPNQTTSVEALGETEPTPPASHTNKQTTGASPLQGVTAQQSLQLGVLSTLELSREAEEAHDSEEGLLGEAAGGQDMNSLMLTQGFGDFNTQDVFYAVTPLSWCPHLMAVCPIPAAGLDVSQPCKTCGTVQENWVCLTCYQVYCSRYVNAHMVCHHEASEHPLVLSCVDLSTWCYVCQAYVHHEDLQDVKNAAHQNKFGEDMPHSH

[5] = Cytotoxicity against human OVCAR4 cells by SRB assay; format: functional; settings: OVCAR-4; how it was run: as §1
SF-295 = assay: Cytotoxicity against human SF295 cells by SRB assay; format: functional; how it was run: as §1
HCT-15 = assay: Cytotoxicity against human HCT15 cells by SRB assay; format: functional; how it was run: as §1
HT-29 = assay: Cytotoxicity against human HT-29 cells by SRB assay; format: functional; how it was run: as §1
U-251 = assay: Cytotoxicity against human U251 cells by SRB assay; format: functional; how it was run: as §1
[6] = Cytotoxicity against human MKN1 cells by SRB assay; format: functional; settings: MKN-1; how it was run: as §1
HCT-116 = assay: Cytotoxicity against human HCT116 cells by SRB assay; format: functional; how it was run: as §1
[7] = Cytotoxicity against human MKN45 cells by SRB assay; format: functional; settings: MKN-45; how it was run: as §1
[8] = Cytotoxicity against human SNB78 cells by SRB assay; format: functional; settings: SNB-78; how it was run: as §1
NCI-H226 = assay: Cytotoxicity against human NCI-H226 cells by SRB assay; format: functional; how it was run: as §1
[9] = Cytotoxicity against human MKN7 cells by SRB assay; format: functional; settings: MKN-7; how it was run: as §1
[10] = Cytotoxicity against human HBC4 cells by SRB assay; format: functional; how it was run: as §1
MDA-MB-231 = assay: Cytotoxicity against human MDA-MB-231 cells by SRB assay; format: functional; how it was run: as §1
[11] = Cytotoxicity against human MKN74 cells by SRB assay; format: functional; settings: MKN-74; how it was run: as §1
NCI-H460 = assay: Cytotoxicity against human NCI-H460 cells by SRB assay; format: functional; how it was run: as §1
Histone deacetylase 1 [12] = molecular target: T1, Histone deacetylase 1; assay: Inhibition of human HDAC1 expressed in human 293T cells using Ac-KGLGK(Ac)-MCA as substrate after 30 mins by fluorescence assay
[13] = Cytotoxicity against human DMS114 cells by SRB assay; format: functional; settings: DMS-114; how it was run: as §1
SK-OV-3 = assay: Cytotoxicity against human SKOV3 cells by SRB assay; format: functional; how it was run: as §1
[14] = Cytotoxicity against human OVCAR5 cells by SRB assay; format: functional; settings: OVCAR-5; how it was run: as §1
[15] = Cytotoxicity against human MKN28 cells by SRB assay; format: functional; settings: MKN-28; how it was run: as §1
[16] = Cytotoxicity against human BSY1 cells by SRB assay; format: functional; settings: BSY-1; how it was run: as §1
SNB-75 = assay: Cytotoxicity against human SNB75 cells by SRB assay; format: functional; how it was run: as §1
OVCAR-8 = assay: Cytotoxicity against human OVCAR8 cells by SRB assay; format: functional; how it was run: as §1
[17] = Cytotoxicity against human HBC5 cells by SRB assay; format: functional; how it was run: as §1
DU-145 = assay: Cytotoxicity against human DU145 cells by SRB assay; format: functional; how it was run: as §1
NCI-H23 = assay: Cytotoxicity against human NCI-H23 cells by SRB assay; format: functional; how it was run: as §1
SF-539 = assay: Cytotoxicity against human SF539 cells by SRB assay; format: functional; how it was run: as §1
[18] = Cytotoxicity against human RXF631L cells by SRB assay; format: functional; settings: RXF 631; how it was run: as §1
ACHN = assay: Cytotoxicity against human ACHN cells by SRB assay; format: functional; how it was run: as §1
MCF7 = assay: Cytotoxicity against human MCF7 cells by SRB assay; format: functional; how it was run: as §1
HCC 2998 = assay: Cytotoxicity against human HCC2998 cells by SRB assay; format: functional; how it was run: as §1
KM12 = assay: Cytotoxicity against human KM12 cells by SRB assay; format: functional; how it was run: as §1
A549 = assay: Cytotoxicity against human A549 cells by SRB assay; format: functional; how it was run: as §1
SF-268 = assay: Cytotoxicity against human SF268 cells by SRB assay; format: functional; how it was run: as §1

What does the source list for `CSCC[C@H]1NC(=O)C[C@H]2/C=C/CCSSC[C@@H](NC1=O)C(=O)N[C@H](C(C)C)[C@@H](O)CC(=O)O2`?
GI50 (OVCAR-3): 2.2 nM; GI50 (St-4): 8.1 nM; GI50 (NCI-H522): 0.2 nM; GI50 (LOX IMVI): 0.5 nM; Ratio IC50 [1]: 1640; GI50 (PC-3): 4.4 nM; Ratio IC50 (Histone deacetylase 1 [2]): 3; GI50 [3]: 3 nM; IC50 [4]: 1970 nM; GI50 [5]: 5.8 nM; GI50 (SF-295): 3 nM; GI50 (HCT-15): 300 nM; GI50 (HT-29): 0.65 nM; GI50 (U-251): 2.2 nM; GI50 [6]: 0.67 nM; GI50 (HCT-116): 0.51 nM; GI50 [7]: 7.6 nM; GI50 [8]: 460 nM; GI50 (NCI-H226): 0.47 nM; GI50 [9]: 4.1 nM; GI50 [10]: 3 nM; GI50 (MDA-MB-231): 1.8 nM; GI50 [11]: 1.8 nM; GI50 (NCI-H460): 0.91 nM; IC50 (Histone deacetylase 1 [12]): 1.2 nM; GI50 [13]: 0.97 nM; GI50 (SK-OV-3): 0.78 nM; GI50 [14]: 1 nM; GI50 [15]: 8.5 nM; GI50 [16]: 4 nM; GI50 (SNB-75): 3.6 nM; GI50 (OVCAR-8): 0.68 nM; GI50 [17]: 7.8 nM; GI50 (DU-145): 0.82 nM; GI50 (NCI-H23): 0.64 nM; GI50 (SF-539): 0.72 nM; GI50 [18]: 1.3 nM; GI50 (ACHN): 3.4 nM; GI50 (MCF7): 2 nM; GI50 (HCC 2998): 0.67 nM; GI50 (KM12): 0.76 nM; GI50 (A549): 0.57 nM; GI50 (SF-268): 1.8 nM

What does the source list for `CSCC[C@@H]1NC(=O)C[C@H]2/C=C/CCSSC[C@@H](NC1=O)C(=O)N[C@@H](C(C)C)[C@H](O)CC(=O)O2`?
GI50 (OVCAR-3): 1800 nM; GI50 (St-4): 3400 nM; GI50 (NCI-H522): 360 nM; GI50 (LOX IMVI): 230 nM; GI50 (PC-3): 1600 nM; GI50 [3]: 2300 nM; IC50 [4]: > 10000 nM; GI50 [5]: 1800 nM; GI50 (SF-295): 1600 nM; GI50 (HCT-15): 15000 nM; GI50 (HT-29): 1400 nM; GI50 (U-251): 410 nM; GI50 [6]: 1400 nM; GI50 (HCT-116): 540 nM; GI50 [7]: 3700 nM; GI50 [8]: 1700 nM; GI50 (NCI-H226): 1700 nM; GI50 [9]: 2100 nM; GI50 [10]: 1300 nM; GI50 (MDA-MB-231): 1800 nM; GI50 [11]: 1500 nM; GI50 (NCI-H460): 1800 nM; IC50 (Histone deacetylase 1 [12]): 337 nM; GI50 [13]: 1300 nM; GI50 (SK-OV-3): 1700 nM; GI50 [14]: 1300 nM; GI50 [15]: 1900 nM; GI50 [16]: 1600 nM; GI50 (SNB-75): 1000 nM; GI50 (OVCAR-8): 1900 nM; GI50 [17]: 1900 nM; GI50 (DU-145): 1500 nM; GI50 (NCI-H23): 1600 nM; GI50 (SF-539): 1800 nM; GI50 [18]: 4000 nM; GI50 (ACHN): 4400 nM; GI50 (MCF7): 1800 nM; GI50 (HCC 2998): 1700 nM; GI50 (KM12): 1600 nM; GI50 (A549): 1400 nM; GI50 (SF-268): 960 nM
